Legend:
[1] = target: Cytochrome P450 2D6 (Homo sapiens, UniProt P10635); test: Activity of human CYP2D6 expressed in microsomes isolated from baculovirus infected insect cell assessed as enzyme-mediated compound formation treated with [14C]-rivoglitazone at 20 uM after 2 hrs by radio-HPLC/LC-MS/MS analysis in presence of NADPH-generating system; format: ADME
In short: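 Baculovirus-insect-cell microsomes expressing the human CYP (1 mg/ml protein) were incubated with [14C]rivoglitazone (20 μM) in 50 mM potassium phosphate (pH 7.4) or 100 mM Tris-HCl (pH 7.5) with an NADPH-generating system (2 mM NADP+, 20 mM glucose 6-phosphate, 2 units/ml G6PDH, 10 mM MgCl2) for 2 h at 37°C. Insect-cell control supersomes served as the control. Reactions were stopped with acetonitrile, and the concentrated supernatants were analysed by radio-HPLC, LC-MS and LC-MS/MS.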

[2] = target: T1, UDP-glucuronosyltransferase 1A9 (Homo sapiens, UniProt O60656); test: Activity of human UGT1A9 expressed in microsomes isolated from baculovirus infected insect cell assessed as enzyme-mediated 2-mercapto-3-(4-((6-methoxy-1-methyl-1H-benzo[d]imidazol-2-yl)methoxy)phenyl)propanoic acid formation at 20 uM after 4 hrs by radio-HPLC/LC-MS/MS analysis in presence of UDPGA; format: ADME
T1 sequence (O60656 whole entry): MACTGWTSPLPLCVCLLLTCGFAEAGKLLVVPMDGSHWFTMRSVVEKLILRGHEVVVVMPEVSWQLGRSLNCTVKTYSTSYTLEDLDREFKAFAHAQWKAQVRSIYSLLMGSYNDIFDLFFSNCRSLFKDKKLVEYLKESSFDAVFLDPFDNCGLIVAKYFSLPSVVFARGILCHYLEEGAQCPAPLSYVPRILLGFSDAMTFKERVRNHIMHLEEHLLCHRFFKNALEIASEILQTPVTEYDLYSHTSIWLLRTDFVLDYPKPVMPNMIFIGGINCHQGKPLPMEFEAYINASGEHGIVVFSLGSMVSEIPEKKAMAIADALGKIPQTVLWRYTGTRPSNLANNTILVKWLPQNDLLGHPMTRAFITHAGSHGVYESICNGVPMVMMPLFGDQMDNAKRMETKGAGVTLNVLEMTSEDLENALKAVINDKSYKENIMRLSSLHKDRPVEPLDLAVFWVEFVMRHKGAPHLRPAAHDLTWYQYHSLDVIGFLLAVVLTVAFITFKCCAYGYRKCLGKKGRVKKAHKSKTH

[3] = target: T2, UDP-glucuronosyltransferase 2B4 (Homo sapiens, UniProt P06133); test: Activity of human UGT2B4 expressed in microsomes isolated from baculovirus infected insect cell assessed as enzyme-mediated (2S,3S,4S,5R,6R)-6-((1-carboxy-2-(4-((6-methoxy-1-methyl-1H-benzo[d]imidazol-2-yl)methoxy)phenyl)ethylthio)carbonylamino)-3,4,5-trihydroxytetrahydro-2H-pyran-2-carboxylic acid formation at 20 uM after 4 hrs by radio-HPLC/LC-MS/MS analysis in presence of UDPGA; format: ADME
T2 sequence (P06133 whole entry): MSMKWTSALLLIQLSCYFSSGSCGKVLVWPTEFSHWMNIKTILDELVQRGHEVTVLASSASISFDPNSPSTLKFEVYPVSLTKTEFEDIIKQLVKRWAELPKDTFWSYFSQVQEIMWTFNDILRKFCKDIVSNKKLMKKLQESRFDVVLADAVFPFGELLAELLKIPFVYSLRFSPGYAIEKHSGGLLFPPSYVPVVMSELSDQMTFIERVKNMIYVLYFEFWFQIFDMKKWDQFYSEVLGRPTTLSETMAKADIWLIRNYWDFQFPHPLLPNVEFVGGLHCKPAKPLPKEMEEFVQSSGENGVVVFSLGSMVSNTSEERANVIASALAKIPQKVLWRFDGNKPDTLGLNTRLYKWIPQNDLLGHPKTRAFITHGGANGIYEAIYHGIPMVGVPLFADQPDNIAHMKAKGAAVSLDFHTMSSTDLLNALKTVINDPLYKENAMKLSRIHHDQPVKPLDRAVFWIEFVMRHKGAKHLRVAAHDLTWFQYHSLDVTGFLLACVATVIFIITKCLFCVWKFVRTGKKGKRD

[4] = Drug metabolism in cynomolgus monkey liver microsomes assessed as formation of 2-((4-((2,4-dioxothiazolidin-5-yl)methyl)phenoxy)methyl)-1-methyl-1H-benzo[d]imidazol-6-yl hydrogen sulfate at 20 uM by radio-HPLC/LC-MS/MS analysis; format: ADME, Macaca fascicularis
[5] = target: Cytochrome P450 3A5 (Homo sapiens, UniProt P20815); test: Activity of human CYP3A5 expressed in microsomes isolated from baculovirus infected insect cell assessed as enzyme-mediated 5-(4-((6-methoxy-1H-benzo[d]imidazol-2-yl)methoxy)benzyl)thiazolidine-2,4-dione formation at 20 uM after 2 hrs by radio-HPLC/LC-MS/MS analysis in presence of NADPH-generating system and NADPH-generating system/SAM; format: ADME
Sequence of Cytochrome P450 3A5 (P20815 whole entry): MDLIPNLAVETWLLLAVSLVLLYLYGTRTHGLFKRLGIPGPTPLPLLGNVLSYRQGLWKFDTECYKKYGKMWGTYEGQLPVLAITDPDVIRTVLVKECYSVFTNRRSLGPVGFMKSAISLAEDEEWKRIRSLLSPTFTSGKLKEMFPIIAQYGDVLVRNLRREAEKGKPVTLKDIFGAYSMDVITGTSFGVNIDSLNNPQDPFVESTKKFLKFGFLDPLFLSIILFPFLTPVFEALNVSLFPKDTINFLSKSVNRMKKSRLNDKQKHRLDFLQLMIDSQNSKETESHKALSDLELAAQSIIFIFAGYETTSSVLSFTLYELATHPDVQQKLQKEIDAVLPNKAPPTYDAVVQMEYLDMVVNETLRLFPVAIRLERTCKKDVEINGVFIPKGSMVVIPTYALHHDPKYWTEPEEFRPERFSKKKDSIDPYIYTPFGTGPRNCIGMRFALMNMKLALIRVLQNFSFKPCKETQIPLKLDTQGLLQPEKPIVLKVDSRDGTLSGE
In short: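 cDNA-expressed human CYP3A5 in baculovirus-insect-cell microsomes (1 mg/ml protein) was incubated with [¹⁴C]rivoglitazone (20 μM) in 50 mM potassium phosphate (pH 7.4) or 100 mM Tris-HCl (pH 7.5). NADPH-generating system: 2 mM NADP⁺, 20 mM glucose 6-phosphate, 2 units/ml G6PDH, 10 mM MgCl₂. Incubation ran 2 h at 37°C with shaking; insect-cell control supersomes served as control. Acetonitrile stop, supernatant concentrated, then radio-HPLC, LC-MS and LC-MS/MS.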

[6] = target: T3, Cytochrome P450 2C8 (Homo sapiens, UniProt P10632); test: Activity of human CYP2C8 expressed in microsomes isolated from baculovirus infected insect cell assessed as enzyme-mediated 2-mercapto-3-(4-((6-methoxy-1-methyl-1H-benzo[d]imidazol-2-yl)methoxy)phenyl)propanamide formation at 20 uM after 2 hrs by radio-HPLC/LC-MS/MS analysis in presence of NADPH-generating system and NADPH-generating system/SAM; format: ADME
T3 sequence (P10632 whole entry): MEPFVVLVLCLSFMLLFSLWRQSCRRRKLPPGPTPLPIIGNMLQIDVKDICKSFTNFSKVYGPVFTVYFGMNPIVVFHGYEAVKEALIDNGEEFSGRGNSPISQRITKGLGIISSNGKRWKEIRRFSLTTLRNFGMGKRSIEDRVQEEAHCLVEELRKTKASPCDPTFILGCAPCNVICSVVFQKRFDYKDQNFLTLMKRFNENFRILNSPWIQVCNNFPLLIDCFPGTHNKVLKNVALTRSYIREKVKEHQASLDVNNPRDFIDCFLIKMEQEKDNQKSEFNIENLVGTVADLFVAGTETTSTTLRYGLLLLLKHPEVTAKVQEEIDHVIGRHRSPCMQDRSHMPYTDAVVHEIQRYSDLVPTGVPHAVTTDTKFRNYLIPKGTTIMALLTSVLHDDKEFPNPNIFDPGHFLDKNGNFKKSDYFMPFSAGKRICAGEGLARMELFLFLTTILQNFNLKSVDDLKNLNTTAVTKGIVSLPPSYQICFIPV
In short: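 Baculovirus/insect-cell microsomes expressing single human CYPs, 1 mg/ml protein, with 50 mM potassium phosphate (pH 7.4) or 100 mM Tris-HCl (pH 7.5). NADPH-generating system: 2 mM NADP⁺, 20 mM glucose 6-phosphate, 2 units/ml G6PDH, 10 mM MgCl₂. [¹⁴C]rivoglitazone at 20 μM, 2 h at 37°C with shaking. Control used insect-cell control supersomes. Stopped with acetonitrile; supernatant concentrated under nitrogen; metabolites analysed by radio-HPLC, LC-MS and LC-MS/MS.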

[7] = system: Liver microsome; test: Drug metabolism in Sprague-Dawley rat liver microsomes assessed as formation of (2S,3S,4S,5R,6R)-6-((1-carboxy-2-(4-((6-methoxy-1-methyl-1H-benzo[d]imidazol-2-yl)methoxy)phenyl)ethylthio)carbonylamino)-3,4,5-trihydroxytetrahydro-2H-pyran-2-carboxylic acid at 20 uM after 4 hrs by radio-HPLC/LC-MS/MS analysis in presence of UDPGA and UDPGA/SAM; format: ADME

Sequence of Cytochrome P450 2D6 (P10635 whole entry): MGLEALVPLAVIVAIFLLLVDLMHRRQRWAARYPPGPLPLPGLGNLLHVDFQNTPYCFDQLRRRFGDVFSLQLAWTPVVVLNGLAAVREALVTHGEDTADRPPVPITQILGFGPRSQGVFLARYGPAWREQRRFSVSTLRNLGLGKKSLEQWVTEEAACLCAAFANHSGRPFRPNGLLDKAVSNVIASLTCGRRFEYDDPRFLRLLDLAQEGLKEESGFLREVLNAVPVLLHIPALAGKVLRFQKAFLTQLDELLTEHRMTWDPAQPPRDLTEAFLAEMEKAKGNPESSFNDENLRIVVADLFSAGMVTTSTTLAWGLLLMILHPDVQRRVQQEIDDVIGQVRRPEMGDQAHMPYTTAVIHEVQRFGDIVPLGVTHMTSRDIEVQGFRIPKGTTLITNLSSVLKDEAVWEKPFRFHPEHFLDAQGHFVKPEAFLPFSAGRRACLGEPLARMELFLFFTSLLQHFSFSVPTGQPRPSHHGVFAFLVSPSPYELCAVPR

Drug metabolism [1]	Drug metabolism [2]	Drug metabolism [3]	Drug metabolism [4]	Drug metabolism [5]	Drug metabolism [6]	Drug metabolism [7]	SMILES
metabolite_detected	–	–	–	–	–	–	COc1ccc2nc(COc3ccc(CC(S)C(=O)O)cc3)n(C)c2c1 (configuration not stated)
–	metabolite_not_detected	metabolite_not_detected	metabolite_not_detected	metabolite_detected	metabolite_detected	metabolite_detected	COc1ccc2nc(COc3ccc(C[14CH]4SC(=O)NC4=O)cc3)n(C)c2c1.Cl (racemic)

From ChEMBL document CHEMBL3526048, “In vitro metabolism of rivoglitazone, a novel peroxisome proliferator-activated receptor γ agonist, in rat, monkey, and human liver microsomes and freshly isolated hepatocytes” (Drug Metab Dispos, 2011)
